GASC-1 inh: inhibitors of human GASC-1 (JMJD2C) demethylase; inhibition, % at 2.35 µM; Q9H3R0; 0.069% of 330,000 active; GST-JMJD2C(1-420) H3K9me3 demethylation, DELFIA europium;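 active = more than half of a compound's replicate wells show inhibition beyond 50%, single wells judged on their own value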;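 note: signal counts dimethyl H3K9 product captured on neutravidin plate; 0% = median of DMSO wells and 100% = 0.3 times that DMSO median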
ADAM10 inh: inhibitors of human ADAM10 | 0.62% of 370,000 active | recombinant ADAM10, EDANS/DABCYL FRET peptide cleavage, 3 h | inhibition, % at 7 µM | AID 720582 | O14672;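 active = inhibition above a per-campaign cutoff equal to the mean of compounds falling between control-based bounds plus 3 SD, cut at about 20% in these data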;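 note: 0% = DMSO wells while the 100% control is not disclosed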
ADAM17 inh: inhibitors of human ADAM17; P78536; recombinant ADAM17, EDANS/DABCYL FRET peptide cleavage; inhibition, % at 6.95 µM; 0.83% of 370,000 active;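 active = inhibition above the mean of compounds lying between control limits plus 3 SD, set per campaign, cut at about 8.5% in these data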;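 note: 0% = DMSO-only wells as the low control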
NR2E3 ag-1: agonists of human NR2E3 nuclear receptor; Q9Y5X4; CHO-S Gal4-NCOR/VP16-NR2E3 two-hybrid, luciferase; inhibition of corepressor binding, % at 3.98 µM; 0.35% of 360,000 active;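 active = inhibition above the mean of all tested compounds plus 3 SD, cut at about 70% in these data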;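 note: 0% = DMSO with NR2E3 transfected cells and 100% = cells lacking NR2E3 construct; higher means lower luciferase signal from less NR2E3 corepressor binding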
Target sequence (Q9Y5X4 whole entry, looked up, the tested form may be a part): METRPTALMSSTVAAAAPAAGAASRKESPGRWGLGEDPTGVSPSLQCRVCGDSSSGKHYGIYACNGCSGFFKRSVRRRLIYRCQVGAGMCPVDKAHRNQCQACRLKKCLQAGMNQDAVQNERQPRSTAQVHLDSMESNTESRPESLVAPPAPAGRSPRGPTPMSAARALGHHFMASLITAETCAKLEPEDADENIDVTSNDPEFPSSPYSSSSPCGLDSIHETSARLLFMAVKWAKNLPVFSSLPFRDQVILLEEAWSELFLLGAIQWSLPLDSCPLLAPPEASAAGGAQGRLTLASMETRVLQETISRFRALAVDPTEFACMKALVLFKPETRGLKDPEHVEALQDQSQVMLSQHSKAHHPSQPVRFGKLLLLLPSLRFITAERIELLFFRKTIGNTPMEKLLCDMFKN
proKLK7 act: proKLK7 (human) activation, primary screen. P49862. purified proKLK7, EDANS-DABCYL substrate fluorescence; 100% is mature enzyme control, 0% vehicle. activation, % at 7 µM. 0.9% of 370,000 active;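 active = activation above the mean of all tested compounds plus 3 SD, computed per campaign excluding outliers beyond control limits, cut at about 13% in these data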
Target sequence (P49862 whole entry, looked up): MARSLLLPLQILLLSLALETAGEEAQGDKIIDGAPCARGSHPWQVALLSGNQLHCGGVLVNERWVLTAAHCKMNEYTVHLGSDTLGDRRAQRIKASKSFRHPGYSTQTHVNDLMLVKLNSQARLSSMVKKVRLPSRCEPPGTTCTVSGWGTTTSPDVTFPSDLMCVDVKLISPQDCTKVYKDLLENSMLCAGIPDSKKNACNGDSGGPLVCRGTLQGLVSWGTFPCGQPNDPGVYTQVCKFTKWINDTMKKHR
NR2E3 ag-2: NR2E3 (human) agonism | Q9Y5X4 | AID 2300 | GST-NR2E3/biotin-RetCOR TR-FRET, 1536-well | 0.12% of 320,000 active | inhibition of corepressor binding, % at 4.78 µM;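 active = percent inhibition above the cutoff of mean plus 3 SD of all tested compounds, set per screening campaign, cut at about 20% in these data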;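 note: 0% = DMSO wells and 100% = biotin wells as full block of FRET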
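System: GST-NR2E3 and biotin-RetCOR proteins; probe or stimulus: 7 nM biotin-RetCOR; doses: compound at 4.8 µM, single dose; schedule: Compound–protein incubation for 5 h at 4 °C; detection: time-resolved FRET; read-out: percent inhibition; controls: biotin wells as high control, 0.6% DMSO wells as low control; format: 1536-well plates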
proKLK7 act conf: proKLK7 activation, confirmation; shares compounds with proKLK7 act; purified proKLK7, EDANS-DABCYL substrate fluorescence; scaled: vehicle 0, mature enzyme 100; activation, % at 7 µM; 68% of 3,200 active; AID 686949;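 active = activation, as change over the incubation, above the mean of all tested compounds plus 3 SD, cut at about 13% in these data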
EDANS interfere: counter-screen for kallikrein-7 activators: EDANS-DABCYL optical interference; 80% of 3,200 active; shares compounds with proKLK7 act; EDANS-DABCYL substrate fluorescence interference, no enzyme, 4 h; solvent 0%, active enzyme control 100%; activation, % at 7 µM; AID 686952;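 active = activation above the all-compound mean plus 3 SD, ignoring values outside control-based bounds, cut at about 4.8% in these data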;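 note: value is the 4 h activation minus the activation read at time zero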
K7 EDANS ctr: EDANS fluorescence interference in dose response, no enzyme; shares compounds with proKLK7 act; EDANS-DABCYL peptide fluorescence interference; EC50, µM; 20% of 250 active; AID 720493;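 active = compounds that raise the fluorescence signal in this interference counterscreen, with EC50 at or below 10 µM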;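 note: intact quenched peptide substrate alone read at 355 nm excitation and 520 nm emission; signal is fluorescence gain from T0 to T4 after four hours at room temperature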
* marks the source's active call; other numbers are inactive results. The list is not random: actives were taken first. Their share in the collection is about 2.5%.

Results for COc1ccc2cc3cc(C(=O)NCc4ccccn4)oc3nc2c1 ?
GASC-1 inh: -1; ADAM10 inh: inactive; ADAM17 inh: inactive; NR2E3 ag-1: -24; proKLK7 act: 42*; NR2E3 ag-2: -1; proKLK7 act conf: -18; EDANS interfere: -4

How did COc1cccc(-n2nnc3c(=O)n(Cc4cccc(C)c4)cnc32)c1 do in these assays?
GASC-1 inh: 0; ADAM10 inh: -3; ADAM17 inh: -1; NR2E3 ag-1: -27; proKLK7 act: 0; NR2E3 ag-2: 3

Results for COc1ccc(C2=Nc3ccccc3C2(O)CCN2C(=O)c3ccccc3C2=O)cc1 (stereo unspecified) ?
ADAM10 inh: -32; ADAM17 inh: -9; NR2E3 ag-1: -12; proKLK7 act: 16*; proKLK7 act conf: 22*; EDANS interfere: 22*

What do the screens show for `Cc1sc(N)nc1-c1c(C)n(C)c2ccccc12`?
GASC-1 inh: 7; ADAM10 inh: 2; ADAM17 inh: 1; NR2E3 ag-1: -17; proKLK7 act: 0

What do the screens show for `CC[C@]12c3[nH]c4ccccc4c3CCN1C(=O)C(CC(=O)NCCN1CCOCC1)C[C@@H]2C(=O)N1CCN(C(=O)c2ccco2)CC1` (stereo partly specified)?
GASC-1 inh: -5; ADAM10 inh: -3; ADAM17 inh: -3; NR2E3 ag-1: -22; proKLK7 act: 1

How did Nc1ccn([C@@H]2O[C@H](CNCc3cccc(OC4CCCC4)c3)[C@@H](O)[C@H]2O)c(=O)n1 do in these assays?
ADAM10 inh: 2; ADAM17 inh: 2; NR2E3 ag-1: -18; proKLK7 act: 0

How did CC(C)n1c(=N)c(C(=O)NCCc2ccccc2)cc2c(=O)n3ccccc3nc21 do in these assays?
GASC-1 inh: 4; ADAM10 inh: inactive; ADAM17 inh: inactive; NR2E3 ag-1: -34; proKLK7 act: 134*; NR2E3 ag-2: 1; proKLK7 act conf: -51; EDANS interfere: -64

How did N#CCSc1ccccc1NC(=O)COC(=O)C1CCN(C(=O)c2ccc(Cl)cc2)CC1 do in these assays?
ADAM10 inh: -4; ADAM17 inh: 0; NR2E3 ag-1: -8; proKLK7 act: 0

How did Cc1ccc2[nH]c(=O)c(CN(CCCO)S(=O)(=O)c3c(C)ccc4nsnc34)cc2c1 do in these assays?
GASC-1 inh: 11; ADAM10 inh: -12; ADAM17 inh: 1; NR2E3 ag-1: -30; proKLK7 act: -1; NR2E3 ag-2: 3

How did Nc1ccn([C@@H]2O[C@H](CNCc3ccc(C#CCCO)cc3)[C@@H](O)[C@H]2O)c(=O)n1 do in these assays?
ADAM10 inh: -4; ADAM17 inh: 4; NR2E3 ag-1: -27; proKLK7 act: 0

Results for O=C(CSc1ccccc1C(=O)O)Nc1ccc2c(c1)OCO2 ?
GASC-1 inh: -4; ADAM10 inh: -7; ADAM17 inh: 0; NR2E3 ag-1: 14; proKLK7 act: 0; NR2E3 ag-2: 4

How did Cc1cccn2c(=O)c(/C=C(\C#N)C(N)=O)c(N3CCN(Cc4ccc5c(c4)OCO5)CC3)nc12 do in these assays?
GASC-1 inh: 9; ADAM10 inh: inactive; ADAM17 inh: -297; NR2E3 ag-1: 7; proKLK7 act: 15*; NR2E3 ag-2: 3; proKLK7 act conf: 3; EDANS interfere: 3

What do the screens show for `COc1ccc(-c2cc3ccc(O)cc3oc2=O)cc1`?
GASC-1 inh: 13; ADAM10 inh: inactive; ADAM17 inh: inactive; NR2E3 ag-1: -111; proKLK7 act: 53*; NR2E3 ag-2: 6; proKLK7 act conf: 75*; EDANS interfere: 74*

How did COc1ccc(OC)c(/C=C/C(=O)N(C)CC(=O)Nc2ccc(N3CCOCC3)cc2)c1 do in these assays?
GASC-1 inh: 0; ADAM10 inh: -330; ADAM17 inh: -117; NR2E3 ag-1: 20; proKLK7 act: 21*; NR2E3 ag-2: 0; proKLK7 act conf: 19*; EDANS interfere: 15*; K7 EDANS ctr: >70

What do the screens show for `CCCNC(=O)C1(C)CCN(C(=O)COCc2ccccc2)C1` (stereo unspecified)?
ADAM10 inh: -7; ADAM17 inh: -2; NR2E3 ag-1: -14; proKLK7 act: 1

How did CN1C=CC(=CC=C2C=CC(=O)C=C2)C=C1 do in these assays?
GASC-1 inh: -4; ADAM10 inh: -33; ADAM17 inh: -17; NR2E3 ag-1: -34; proKLK7 act: 50*; NR2E3 ag-2: -4; proKLK7 act conf: 12; EDANS interfere: 14*

How did COc1ccc(C(=O)OCC(=O)Nc2cccc(S(=O)(=O)NC3=NCCCCC3)c2)cc1[N+](=O)[O-] do in these assays?
ADAM10 inh: 7; ADAM17 inh: 0; NR2E3 ag-1: 24; proKLK7 act: 0

Results for Cc1ccc(NC(=O)CN(C)C(=O)C(c2ccccc2)c2ccccc2)cc1 ?
GASC-1 inh: 2; ADAM10 inh: -2; ADAM17 inh: -4; NR2E3 ag-1: -3; proKLK7 act: 0; NR2E3 ag-2: 3

What do the screens show for `Cc1ccc(-c2cn3cccnc3n2)cc1NC(=O)c1ccc(Br)o1`?
GASC-1 inh: 0; ADAM10 inh: inactive; ADAM17 inh: inactive; NR2E3 ag-1: 12; proKLK7 act: 22*; NR2E3 ag-2: 3; proKLK7 act conf: 17*; EDANS interfere: 4.9*; K7 EDANS ctr: >69

Results for COC(=O)Cn1c2ccccc2c(=O)n1C(C)CBr (stereo unspecified) ?
ADAM10 inh: inactive; ADAM17 inh: -208; NR2E3 ag-1: -22; proKLK7 act: 67*; proKLK7 act conf: 62*; EDANS interfere: 55*

Results for O=C(CCc1ccccc1)N[C@H]1/C(=N/O)CCC[C@]12C(=O)N(Cc1ccccc1)c1ccccc12 ?
ADAM10 inh: -8; ADAM17 inh: -2; proKLK7 act: 0

Screening results (PubChem)
